Measured values as given in ChEMBL document CHEMBL1275496, “In vivo pharmacodynamic target investigation for micafungin against Candida albicans and C. glabrata in a neutropenic murine candidiasis model” (Antimicrob Agents Chemother, 2008).
≈ marks a conversion by molar mass, not a printed value. *1 amine or outer side, *2 acyl side, *3 side chain or, on linkers, in order; H or OH if unused. Where a SMILES comes first, the peptide text is derived from it. Bridges are numbered along the chain shown (N, C = ends). [ ]: non-standard residue; d: D form. The star is where a group is joined. hTyr(3S-OH,4S-OH,3'-OSO3H) = N[C@H](C(=O)O)[C@H](O)[C@@H](O)c1ccc(O)c(OS(=O)(=O)O)c1; Orn(4R-OH,5R-OH) = O=C([C@H](C[C@@H](O)[C@@H](O)N[*:3])N[*:1])[*:2]; Pro(3S-OH,4S-Me) = C[C@H]1CN[C@H](C(=O)O)[C@H]1O; X1 = CCCCCOc1ccc(-c2cc(-c3ccc(C(=O)*)cc3)no2)cc1; Gln(3R-OH) = NC(=O)C[C@@H](O)[C@H](N)C(=O)O; Hyp = O=C(O)[C@@H]1C[C@@H](O)CN1

Assays:
Format in all cases: functional
[1] = Ratio of AUC in ICR/Swiss neutropenic mouse at static dose of 0.06 mg/kg, ip after 24 hrs to MIC for Candida glabrata isolate 32930; conditions: route intraperitoneal
[2] = Ratio of AUC in ICR/Swiss neutropenic mouse at static dose of 1.80 mg/kg, ip after 24 hrs to MIC for Candida glabrata isolate 5592; conditions: dose 1.8 mg/kg; route intraperitoneal
[3] = Ratio of fAUC in ICR/Swiss neutropenic mouse at static dose of 2.53 mg/kg, ip after 24 hrs to MIC for Candida albicans isolate 98-17; conditions: route intraperitoneal
[4] = Ratio of fAUC in ICR/Swiss neutropenic mouse at static dose of 3.76 mg/kg, ip after 24 hrs to MIC for Candida glabrata isolate 570; conditions: route intraperitoneal
[5] = Ratio of AUC in ICR/Swiss neutropenic mouse at 1-Log kill dose of 3.77 mg/kg, ip after 24 hrs to MIC for Candida glabrata isolate 35315; conditions: route intraperitoneal
Candida albicans [6] = assay: Antifungal activity against Candida albicans
Method in brief: (§1)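 Broth microdilution MIC per CLSI M27-A2. Two endpoints were read against the drug-free control well: partial inhibition (M1, CLSI recommended) and complete inhibition (M2). Tests were run in duplicate on four separate occasions, and the value is the mean.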

Nakaseomyces glabratus [7] = assay: Antifungal activity against Candida glabrata isolate 5592 by CLSI method; method in brief: as §1
Nakaseomyces glabratus [8] = assay: Antifungal activity against Candida glabrata isolate 570 by CLSI method; method in brief: as §1
Candida albicans [9] = assay: Fungistatic activity against Candida albicans isolate 98-210 infected in ICR/Swiss neutropenic mouse after 24 hrs
Method in brief: (§2)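 Neutropenic female ICR/Swiss mice received cyclophosphamide sc at 150 mg/kg on day −4, 100 mg/kg on day −1 and 100 mg/kg on day +2. Mice were infected iv via the tail vein, and ip micafungin in 0.15 M NaCl started 2 h later. Six dose levels from 0.078 to 80 mg/kg/24 h were given q24h for 4 days, 3 mice per dose. Kidney CFU were counted at 96 h. The static dose was derived from a sigmoid Emax (Hill) fit.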

Nakaseomyces glabratus [10] = assay: Fungistatic activity against Candida glabrata isolate 35315 infected in ICR/Swiss neutropenic mouse after 24 hrs; method in brief: as §2

CCCCCOc1ccc(-c2cc(-c3ccc(C(=O)N[C@H]4C[C@@H](O)[C@@H](O)NC(=O)[C@@H]5[C@@H](O)[C@@H](C)CN5C(=O)[C@H]([C@H](O)CC(N)=O)NC(=O)[C@H]([C@H](O)[C@@H](O)c5ccc(O)c(OS(=O)(=O)O)c5)NC(=O)[C@@H]5C[C@@H](O)CN5C(=O)[C@H]([C@@H](C)O)NC4=O)cc3)no2)cc1 [MICAFUNGIN] (X1-[Orn(4R-OH,5R-OH)]T[Hyp][hTyr(3S-OH,4S-OH,3'-OSO3H)][Gln(3R-OH)][Pro(3S-OH,4S-Me)]; lactam 1-C)
RatioAUC/MIC [1]: 236 | RatioAUC/MIC [2]: 3333 | fAUC/MIC [3]: 5.9 | fAUC/MIC [4]: 17.3 | RatioAUC/MIC [5]: 1733 | MIC50 (Candida albicans [6]): 0.015 µg/mL (≈ 0.0118 µM) | MIC90 (Candida albicans [6]): 0.03 µg/mL (≈ 0.0236 µM) | MIC (Nakaseomyces glabratus [7]): 0.03 µg/mL (≈ 0.0236 µM) | MIC50 (Nakaseomyces glabratus [7]): 0.016 µg/mL (≈ 0.0126 µM) | MIC (Nakaseomyces glabratus [8]): 0.03 µg/mL (≈ 0.0236 µM) | MIC50 (Nakaseomyces glabratus [8]): 0.016 µg/mL (≈ 0.0126 µM) | Activity (Candida albicans [9]): 2.84 mg/kg | Activity (Nakaseomyces glabratus [10]): 2.4 mg/kg
